# According to ChEMBL document CHEMBL1152541, “Staurosporine tethered peptide ligands that target cAMP-dependent protein kinase (PKA): optimization and selectivity profiling” (Bioorg Med Chem, 2009):
# *1 amine or outer side, *2 acyl side, *3 side chain or, on linkers, in order; H or OH if unused. Where a SMILES comes first, the peptide text is derived from it. Bridges are numbered along the chain shown (N, C = ends). [ ]: non-standard residue; d: D form. The star is where a group is joined. Staurosporine = CO[C@@H]1[C@H](N(C)*)C[C@H]2O[C@]1(C)n1c3ccccc3c3c4c(c5c6ccccc6n2c5c31)C(=O)NC4; Suc = O=C(CCC(=O)[*:2])[*:1]; Dap = NC[C@H](N)C(=O)O; βAla = NCCC(=O)O
# Key:
# [1] = biological target: Mitogen-activated protein kinase 8 (Homo sapiens) (UniProt P45983); experiment: Binding affinity to human JNK1 at 500 nM by cell-based competition binding assay relative to control in presence of DTT
# Chain of Mitogen-activated protein kinase 8 (Homo sapiens) (P45983 whole entry): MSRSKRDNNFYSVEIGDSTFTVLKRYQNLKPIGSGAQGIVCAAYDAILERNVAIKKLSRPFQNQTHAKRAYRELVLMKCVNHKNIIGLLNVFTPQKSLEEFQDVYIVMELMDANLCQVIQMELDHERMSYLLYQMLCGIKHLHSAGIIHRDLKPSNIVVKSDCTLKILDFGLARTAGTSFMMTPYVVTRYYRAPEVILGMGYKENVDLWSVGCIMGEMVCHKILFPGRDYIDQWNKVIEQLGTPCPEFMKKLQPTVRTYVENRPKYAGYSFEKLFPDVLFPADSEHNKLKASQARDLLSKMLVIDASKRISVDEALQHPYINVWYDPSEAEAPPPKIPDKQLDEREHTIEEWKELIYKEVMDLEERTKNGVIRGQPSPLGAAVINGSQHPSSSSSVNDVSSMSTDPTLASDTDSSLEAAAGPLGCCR
# Procedure, shortened: (§1)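 Competition binding screen (Ambit) across a panel of 90 kinases, scoring test ligand displacement of each kinase's binding relative to control. The screen ran under reducing conditions with 7.5 mM DTT.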
# [2] = system: Epidermal growth factor receptor (Homo sapiens), P00533 [L858R]; experiment: Binding affinity to human EGFR L858R mutant at 500 nM by cell-based competition binding assay relative to control in presence of DTT
# Procedure, shortened: (§2)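 Commercial (Ambit) competitive kinase-binding panel of 90 kinases measured the binding profile. Run under reducing conditions of 7.5 mM DTT. Binding is expressed relative to control.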
# [3] = biological target: Ribosomal protein S6 kinase alpha-3 (Homo sapiens) (UniProt P51812); experiment: Binding affinity to human RPS6KA3 kinase domain 1 at 500 nM by cell-based competition binding assay relative to control in presence of DTT
# Chain of Ribosomal protein S6 kinase alpha-3 (Homo sapiens) (P51812 whole entry, the tested form may be a part, canonical isoform): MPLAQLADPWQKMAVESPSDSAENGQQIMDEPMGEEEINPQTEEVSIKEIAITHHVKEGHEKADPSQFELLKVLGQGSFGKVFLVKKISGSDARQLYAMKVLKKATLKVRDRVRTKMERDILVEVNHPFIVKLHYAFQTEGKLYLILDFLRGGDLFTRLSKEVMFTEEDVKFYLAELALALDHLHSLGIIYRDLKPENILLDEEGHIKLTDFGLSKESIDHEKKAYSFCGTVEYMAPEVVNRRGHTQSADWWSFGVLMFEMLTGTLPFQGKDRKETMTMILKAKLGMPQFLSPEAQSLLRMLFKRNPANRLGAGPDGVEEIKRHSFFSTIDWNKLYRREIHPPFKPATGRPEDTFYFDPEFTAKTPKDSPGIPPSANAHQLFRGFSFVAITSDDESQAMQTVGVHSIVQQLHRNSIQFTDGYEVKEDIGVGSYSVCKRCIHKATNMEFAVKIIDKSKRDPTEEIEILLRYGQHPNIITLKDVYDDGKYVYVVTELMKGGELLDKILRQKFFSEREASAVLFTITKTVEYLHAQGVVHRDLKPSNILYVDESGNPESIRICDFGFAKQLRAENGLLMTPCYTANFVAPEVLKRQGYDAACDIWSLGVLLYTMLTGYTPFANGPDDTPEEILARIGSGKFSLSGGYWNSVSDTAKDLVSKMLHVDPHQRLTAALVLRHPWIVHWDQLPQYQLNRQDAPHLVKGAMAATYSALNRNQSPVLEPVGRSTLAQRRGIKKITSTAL
# [4] = biological target: Phosphatidylinositol 4,5-bisphosphate 3-kinase catalytic subunit alpha isoform (Homo sapiens) (UniProt P42336); experiment: Binding affinity to human PIK3Calpha at 500 nM by cell-based competition binding assay relative to control in presence of DTT
# [5] = biological target: T1, Bone morphogenetic protein receptor type-2 (Homo sapiens) (UniProt Q13873); experiment: Binding affinity to human BMPR2 at 200 nM by cell-based competition binding assay relative to control in presence of DTT
# T1 sequence (whole entry): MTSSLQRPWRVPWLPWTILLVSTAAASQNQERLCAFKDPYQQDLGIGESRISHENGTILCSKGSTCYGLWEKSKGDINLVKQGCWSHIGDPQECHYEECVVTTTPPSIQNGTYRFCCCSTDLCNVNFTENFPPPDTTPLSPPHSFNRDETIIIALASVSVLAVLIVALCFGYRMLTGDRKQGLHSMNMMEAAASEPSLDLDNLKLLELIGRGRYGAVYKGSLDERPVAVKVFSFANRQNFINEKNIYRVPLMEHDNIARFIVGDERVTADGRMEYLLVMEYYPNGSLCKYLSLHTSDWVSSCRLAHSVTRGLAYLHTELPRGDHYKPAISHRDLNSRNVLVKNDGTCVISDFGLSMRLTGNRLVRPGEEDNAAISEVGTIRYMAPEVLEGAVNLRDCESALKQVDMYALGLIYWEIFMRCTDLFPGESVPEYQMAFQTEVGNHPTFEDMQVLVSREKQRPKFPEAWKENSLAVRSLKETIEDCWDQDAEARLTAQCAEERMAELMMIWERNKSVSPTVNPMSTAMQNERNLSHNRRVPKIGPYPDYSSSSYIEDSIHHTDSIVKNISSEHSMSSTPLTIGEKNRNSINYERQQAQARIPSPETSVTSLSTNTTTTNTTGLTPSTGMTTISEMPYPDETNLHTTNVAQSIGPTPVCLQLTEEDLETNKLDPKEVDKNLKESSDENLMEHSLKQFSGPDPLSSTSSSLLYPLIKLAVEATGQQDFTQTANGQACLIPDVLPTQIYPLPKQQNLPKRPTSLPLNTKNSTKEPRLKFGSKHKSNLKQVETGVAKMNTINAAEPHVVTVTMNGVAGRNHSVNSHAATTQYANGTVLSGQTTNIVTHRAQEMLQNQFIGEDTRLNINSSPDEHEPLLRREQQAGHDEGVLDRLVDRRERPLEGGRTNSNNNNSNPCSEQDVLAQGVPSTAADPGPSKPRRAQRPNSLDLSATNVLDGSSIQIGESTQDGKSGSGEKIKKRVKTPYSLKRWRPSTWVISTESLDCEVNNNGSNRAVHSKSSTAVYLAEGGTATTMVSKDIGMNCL
# Procedure, shortened: (§3)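 Kinase binding profiling ran on a commercial (Ambit) competitive binding screen against a panel of 90 kinases. The screen used reducing conditions with 7.5 mM DTT. To withstand the DTT, the bivalent ligand was tested as its amide isostere, with the disulfide replaced. A staurosporine derivative carrying a 3 β-alanine linker was run as the reference compound.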
# [6] = biological target: Dual specificity mitogen-activated protein kinase kinase 1 (Homo sapiens) (UniProt Q02750); experiment: Binding affinity to human MEK1 at 200 nM by cell-based competition binding assay relative to control in presence of DTT
# Chain of Dual specificity mitogen-activated protein kinase kinase 1 (Homo sapiens) (Q02750 whole entry): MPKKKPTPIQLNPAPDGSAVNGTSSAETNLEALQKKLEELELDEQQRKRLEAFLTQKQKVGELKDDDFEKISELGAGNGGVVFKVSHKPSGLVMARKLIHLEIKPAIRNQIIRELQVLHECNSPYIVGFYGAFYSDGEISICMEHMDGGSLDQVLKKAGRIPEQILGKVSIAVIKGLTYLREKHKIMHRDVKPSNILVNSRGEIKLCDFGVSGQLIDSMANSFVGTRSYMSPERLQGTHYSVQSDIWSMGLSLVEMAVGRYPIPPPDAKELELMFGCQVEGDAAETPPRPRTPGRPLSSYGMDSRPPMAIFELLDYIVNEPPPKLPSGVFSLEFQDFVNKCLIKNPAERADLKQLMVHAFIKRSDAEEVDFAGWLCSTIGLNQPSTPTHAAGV
# Procedure, shortened: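 Kinase binding profile from a commercial panel of 90 kinases, run as a competitive binding assay. The panel was screened under reducing conditions of 7.5 mM DTT. Signal was compared with the untreated control.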
# [7] = biological target: Angiopoietin-1 receptor (Homo sapiens) (UniProt Q02763); experiment: Binding affinity to human TIE2 at 200 nM by cell-based competition binding assay relative to control in presence of DTT
# Chain of Angiopoietin-1 receptor (Homo sapiens) (Q02763 whole entry): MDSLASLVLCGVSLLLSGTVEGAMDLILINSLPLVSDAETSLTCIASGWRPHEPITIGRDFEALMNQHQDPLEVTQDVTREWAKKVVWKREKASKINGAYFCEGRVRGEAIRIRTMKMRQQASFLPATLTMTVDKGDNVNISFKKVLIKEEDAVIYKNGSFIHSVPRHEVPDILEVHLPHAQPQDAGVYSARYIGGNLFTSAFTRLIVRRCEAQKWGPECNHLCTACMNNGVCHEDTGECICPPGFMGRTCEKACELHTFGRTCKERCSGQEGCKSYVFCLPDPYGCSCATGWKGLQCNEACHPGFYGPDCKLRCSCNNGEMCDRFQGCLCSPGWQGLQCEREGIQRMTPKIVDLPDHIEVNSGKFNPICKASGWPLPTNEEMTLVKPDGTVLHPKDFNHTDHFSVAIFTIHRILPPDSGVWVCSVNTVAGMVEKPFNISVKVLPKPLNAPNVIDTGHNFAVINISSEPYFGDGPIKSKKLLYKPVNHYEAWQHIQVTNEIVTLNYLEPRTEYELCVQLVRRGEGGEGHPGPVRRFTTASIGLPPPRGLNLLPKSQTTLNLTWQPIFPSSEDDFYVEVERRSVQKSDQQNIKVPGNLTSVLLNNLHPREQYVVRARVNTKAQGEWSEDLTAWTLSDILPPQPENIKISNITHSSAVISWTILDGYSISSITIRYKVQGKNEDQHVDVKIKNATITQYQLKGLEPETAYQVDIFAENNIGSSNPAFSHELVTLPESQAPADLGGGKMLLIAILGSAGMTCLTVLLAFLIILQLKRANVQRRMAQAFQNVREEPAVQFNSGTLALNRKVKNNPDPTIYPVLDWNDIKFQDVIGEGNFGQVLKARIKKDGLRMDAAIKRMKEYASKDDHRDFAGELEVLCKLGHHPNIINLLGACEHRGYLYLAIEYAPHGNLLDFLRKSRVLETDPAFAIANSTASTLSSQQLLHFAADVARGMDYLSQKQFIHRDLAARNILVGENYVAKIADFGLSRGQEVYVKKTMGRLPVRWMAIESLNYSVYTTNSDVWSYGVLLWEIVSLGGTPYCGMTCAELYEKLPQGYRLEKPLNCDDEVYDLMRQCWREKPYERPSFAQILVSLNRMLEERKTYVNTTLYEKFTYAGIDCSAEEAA
# [8] = biological target: T2, Activin receptor type-1B (Homo sapiens) (UniProt P36896); experiment: Binding affinity to human ACVR1B at 200 nM by cell-based competition binding assay relative to control in presence of DTT; procedure, shortened: as §3
# T2 sequence (whole entry): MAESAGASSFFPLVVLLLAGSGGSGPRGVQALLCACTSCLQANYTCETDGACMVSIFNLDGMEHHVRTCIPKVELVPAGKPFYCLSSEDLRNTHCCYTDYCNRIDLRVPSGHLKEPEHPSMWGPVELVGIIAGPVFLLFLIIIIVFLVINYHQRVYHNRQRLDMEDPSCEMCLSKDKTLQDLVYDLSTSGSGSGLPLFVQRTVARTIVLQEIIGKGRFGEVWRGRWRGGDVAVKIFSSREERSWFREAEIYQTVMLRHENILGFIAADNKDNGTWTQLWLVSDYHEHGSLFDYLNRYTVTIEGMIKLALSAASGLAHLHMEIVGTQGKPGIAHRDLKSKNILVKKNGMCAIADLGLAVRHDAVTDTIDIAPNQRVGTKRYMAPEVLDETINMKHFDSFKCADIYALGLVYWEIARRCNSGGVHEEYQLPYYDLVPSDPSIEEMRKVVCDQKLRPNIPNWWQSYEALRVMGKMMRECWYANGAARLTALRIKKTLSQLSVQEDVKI
# [9] = biological target: Mast/stem cell growth factor receptor Kit (Homo sapiens) (UniProt P10721); experiment: Binding affinity to human KIT at 200 nM by cell-based competition binding assay relative to control in presence of DTT; procedure, shortened: as §1
# [10] = biological target: Vascular endothelial growth factor receptor 2 (Homo sapiens) (UniProt P35968); experiment: Binding affinity to human VEGFR2 at 200 nM by cell-based competition binding assay relative to control in presence of DTT
# Chain of Vascular endothelial growth factor receptor 2 (Homo sapiens) (P35968 whole entry): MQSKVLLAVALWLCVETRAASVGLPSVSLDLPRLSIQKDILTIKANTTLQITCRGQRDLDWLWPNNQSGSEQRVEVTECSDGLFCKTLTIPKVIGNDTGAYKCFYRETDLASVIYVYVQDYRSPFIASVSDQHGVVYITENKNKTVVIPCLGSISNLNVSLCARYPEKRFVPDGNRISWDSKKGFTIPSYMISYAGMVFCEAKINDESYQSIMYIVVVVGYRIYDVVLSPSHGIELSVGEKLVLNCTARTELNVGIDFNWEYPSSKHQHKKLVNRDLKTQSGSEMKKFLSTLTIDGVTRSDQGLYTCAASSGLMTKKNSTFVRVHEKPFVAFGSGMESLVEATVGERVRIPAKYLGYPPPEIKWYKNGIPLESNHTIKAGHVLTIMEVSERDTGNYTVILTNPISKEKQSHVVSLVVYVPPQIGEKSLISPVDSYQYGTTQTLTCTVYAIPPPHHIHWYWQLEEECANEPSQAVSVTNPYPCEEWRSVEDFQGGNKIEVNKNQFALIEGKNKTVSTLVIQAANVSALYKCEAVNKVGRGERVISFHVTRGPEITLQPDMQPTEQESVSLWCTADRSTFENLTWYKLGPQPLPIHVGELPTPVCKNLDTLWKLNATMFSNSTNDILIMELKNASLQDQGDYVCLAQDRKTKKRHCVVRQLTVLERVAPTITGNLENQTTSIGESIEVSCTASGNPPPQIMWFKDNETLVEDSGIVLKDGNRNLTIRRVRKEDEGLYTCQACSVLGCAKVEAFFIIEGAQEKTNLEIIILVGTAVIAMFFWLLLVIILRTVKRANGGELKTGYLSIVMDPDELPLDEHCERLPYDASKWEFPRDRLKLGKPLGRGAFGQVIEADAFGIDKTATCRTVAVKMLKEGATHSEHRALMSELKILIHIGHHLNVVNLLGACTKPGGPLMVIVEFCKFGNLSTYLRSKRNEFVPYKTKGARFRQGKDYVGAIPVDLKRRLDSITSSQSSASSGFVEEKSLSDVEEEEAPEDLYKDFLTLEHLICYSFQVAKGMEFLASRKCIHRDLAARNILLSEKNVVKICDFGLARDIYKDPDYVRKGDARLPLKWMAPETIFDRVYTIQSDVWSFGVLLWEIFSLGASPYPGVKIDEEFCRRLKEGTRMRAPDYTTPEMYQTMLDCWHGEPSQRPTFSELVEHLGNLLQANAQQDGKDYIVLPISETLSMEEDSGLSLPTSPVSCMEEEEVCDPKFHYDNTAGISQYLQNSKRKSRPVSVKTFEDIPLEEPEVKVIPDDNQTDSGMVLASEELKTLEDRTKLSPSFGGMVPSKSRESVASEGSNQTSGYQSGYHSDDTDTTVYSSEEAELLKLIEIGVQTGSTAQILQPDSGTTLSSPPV
# [11] = biological target: Tyrosine-protein kinase BTK (Homo sapiens) (UniProt Q06187); experiment: Binding affinity to human BTK at 50 nM by cell-based competition binding assay relative to control in presence of DTT; procedure, shortened: as §3
# [12] = biological target: Ephrin type-A receptor 2 (Homo sapiens) (UniProt P29317); experiment: Binding affinity to human EPHA2 at 50 nM by cell-based competition binding assay relative to control in presence of DTT; procedure, shortened: as §2
# Chain of Ephrin type-A receptor 2 (Homo sapiens) (P29317 whole entry): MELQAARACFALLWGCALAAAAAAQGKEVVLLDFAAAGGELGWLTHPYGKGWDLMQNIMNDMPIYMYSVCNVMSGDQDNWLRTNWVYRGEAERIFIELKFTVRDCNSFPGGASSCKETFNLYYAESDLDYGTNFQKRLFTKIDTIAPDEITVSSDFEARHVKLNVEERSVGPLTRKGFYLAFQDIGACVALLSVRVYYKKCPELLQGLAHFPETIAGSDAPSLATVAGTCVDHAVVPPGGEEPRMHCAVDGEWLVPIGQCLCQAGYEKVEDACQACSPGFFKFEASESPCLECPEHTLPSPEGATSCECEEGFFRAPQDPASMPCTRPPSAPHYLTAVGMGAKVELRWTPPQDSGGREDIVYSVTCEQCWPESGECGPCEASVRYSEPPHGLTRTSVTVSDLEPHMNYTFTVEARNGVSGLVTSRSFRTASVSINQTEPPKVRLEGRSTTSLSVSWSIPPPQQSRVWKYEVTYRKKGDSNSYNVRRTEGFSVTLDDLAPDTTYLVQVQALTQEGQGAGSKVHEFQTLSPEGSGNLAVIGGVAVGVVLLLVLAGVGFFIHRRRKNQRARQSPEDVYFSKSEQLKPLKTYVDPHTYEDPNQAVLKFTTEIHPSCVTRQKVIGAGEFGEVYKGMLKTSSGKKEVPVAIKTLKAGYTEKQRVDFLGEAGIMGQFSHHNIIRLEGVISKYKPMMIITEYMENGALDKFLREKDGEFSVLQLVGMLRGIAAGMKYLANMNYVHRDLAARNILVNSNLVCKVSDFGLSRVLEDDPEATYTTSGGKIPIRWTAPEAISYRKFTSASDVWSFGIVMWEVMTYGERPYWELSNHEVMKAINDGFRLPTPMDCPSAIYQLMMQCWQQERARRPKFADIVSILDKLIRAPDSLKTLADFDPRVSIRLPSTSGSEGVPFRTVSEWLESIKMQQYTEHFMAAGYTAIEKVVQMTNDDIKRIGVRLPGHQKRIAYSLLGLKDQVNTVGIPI
structure (smiles),measurement,setting,value
CO[C@@H]1[C@H](N(C)C(=O)CCC(=O)NCCC(=O)NCCC(=O)NCCC(N)=O)C[C@H]2O[C@]1(C)n1c3ccccc3c3c4c(c5c6ccccc6n2c5c31)C(=O)NC4,Activity,[1],52%
same,Activity,[2],53%
same,Activity,[3],44%
same,Activity,[4],100%
CO[C@@H]1[C@H](N(C)C(=O)CCC(=O)NCCC(=O)NCCC(=O)NCCC(=O)NCCC(=O)NCCC(=O)NCCC(=O)NCCC(=O)N[C@H]2CSSC[C@@H](C(=O)NCC(N)=O)NC(=O)CNC(=O)[C@H](Cc3ccccc3)NC(=O)[C@H](C(C)C)NC(=O)[C@H](CCCNC(=N)N)NC(=O)[C@H](Cc3ccccc3)NC(=O)[C@H](C(C)C)NC2=O)C[C@H]2O[C@]1(C)n1c3ccccc3c3c4c(c5c6ccccc6n2c5c31)C(=O)NC4 ({Staurosporine-Suc-βAla-βAla-βAla-βAla-βAla-βAla-βAla}-CVFRVFGCG-NH2; disulfide 1-8),Activity,[5],93%
same,Activity,[6],100%
same,Activity,[7],65%
same,Activity,[8],95%
same,Activity,[9],39%
same,Activity,[10],73%
CO[C@@H]1[C@H](N(C)C(=O)CCC(=O)NCCC(=O)NCCC(=O)NCCC(=O)NCCC(=O)NCCC(=O)NCCC(=O)NCCC(=O)N[C@H]2CNC(=O)C[C@@H](C(N)=O)NC(=O)CNC(=O)[C@H](Cc3ccccc3)NC(=O)[C@H](C(C)C)NC(=O)[C@H](CCCNC(=N)N)NC(=O)[C@H](Cc3ccccc3)NC(=O)[C@H](C(C)C)NC2=O)C[C@H]2O[C@]1(C)n1c3ccccc3c3c4c(c5c6ccccc6n2c5c31)C(=O)NC4 ({Staurosporine-Suc-βAla-βAla-βAla-βAla-βAla-βAla-βAla}-[Dap]VFRVFGD-NH2; lactam 1-8),Activity,[11],98%
same,Activity,[12],99%
